From ChEMBL document CHEMBL3421570, “Combinatorial Libraries As a Tool for the Discovery of Novel, Broad-Spectrum Antibacterial Agents Targeting the ESKAPE Pathogens” (J Med Chem, 2015) come the findings set out here.

Molecules are shown by their SMILES. Active and inactive are the calls of the source. The rule behind the calls is not given here.

Assay [1] concerns Staphylococcus aureus. Kind of assay: Induction of bacterial cell lysis in methicillin-resistant Staphylococcus aureus assessed as cell recovery at 2% by time kill assay. The format is functional.
Assay [2] deals with Staphylococcus aureus. Kind of assay: Bactericidal activity against methicillin-resistant Staphylococcus aureus assessed as cell survival recovery at 2% measured after drug wash out after 120 mins by time kill assay. The format is functional. A digest of the protocol: (§1)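 MRSA from stationary phase was regrown 3 h in TSB and seeded at OD600 0.5. […] After 120 min, cells were centrifuged and washed, serially diluted and plated for CFU. Percent recovery is relative to no-drug controls.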

Assay [3] relates to Staphylococcus aureus. Kind of assay: Effect on bacterial density of methicillin-resistant Staphylococcus aureus at 200 uM measured over 2 hrs period by time kill assay. Format: functional, organism-based.
Assay [4] has as its system Staphylococcus aureus. Kind of assay: Bactericidal activity against methicillin-resistant Staphylococcus aureus assessed as cell survival recovery at 200 uM measured after drug wash out after 120 mins by time kill assay. Format: functional. Conditions: 2 h. Summed up:
as §1

For assay [5], the system named is Staphylococcus aureus. Kind of assay: Bactericidal activity against methicillin-resistant Staphylococcus aureus assessed as cell survival recovery at 0.001% measured after drug wash out after 120 mins by time kill assay. The format is functional. A digest of the protocol:
as §1

For `CCCCCCCCCCCCOS(=O)(=O)[O-].[Na+]` [SODIUM LAURYL SULFATE], in assay [1], the Activity was found to be 52%. Further, the Survival in assay [2] turned out to be 0%. As to `C[C@H]1c2cccc(O)c2C(=O)C2=C(O)[C@]3(O)C(=O)C(C(N)=O)=C(O)[C@@H](N(C)C)[C@@H]3[C@@H](O)[C@@H]21` [DOXYCYCLINE], the outcome in assay [3] was inactive. For the same molecule, the survival at 200 µM in assay [4] amounted to 92%.

In the case of `CC(C)(C)CC(C)(C)c1ccc(OCCOCC[N+](C)(C)Cc2ccccc2)cc1.[Cl-]` [BENZETHONIUM CHLORIDE], the Survival in assay [5] is recorded as 0%.
